Assay results pooled from the literature.
Lines come from different studies, so protocols differ. pIC50: −log10 of the molar value.

The pIC50 of `O=C(/C=C(O)/C=C/c1ccccn1)/C=C/c1c[nH]c2ccccc12` is reported as 4.46 (CHO-K1; cell growth or viability; SRB; 72 h).
With `CC(C)C[C@H](NC(=O)[C@H](Cc1ccccc1)NC(=O)c1cnccn1)B(O)O` the pIC50 was 7.96 (OV56; cell growth or viability; ATP luminescence).
The pIC50 of `CSc1ccc(-c2nc3ccc(C)cc3[nH]2)cc1` is reported as 4.41 (human Rhabdomyosarcoma cell; cell growth or viability; MTT; 48 h).
With `O=C(O)Cc1ccccc1Nc1c(Cl)cccc1Cl` the pIC50 was 4.99 (RAW264.7; IL-6 release; inhibitor; LPS-stimulated).
`C(=C\c1c[nH]c2ccccc12)/c1cc(/C=C/c2cccs2)[nH]n1` gave a pIC50 of 4.79 (CHO-K1; cell growth or viability; SRB; 72 h).
`Fc1ccc(-c2nc3ccccc3n2Cc2ccccc2)cc1` gave a pIC50 of 4.55 (human Rhabdomyosarcoma cell; cell growth or viability; MTT).
For `COCCCN1C(/C=C/c2cccnc2)=CC(=O)CC1c1cccnc1` (stereo not shown), the pIC50 was less than 4.12 (CHO-K1; cell growth or viability; SRB; 72 h).
`Cc1ccc2nc(-c3cccc(O)c3)[nH]c2c1` gave a pIC50 of 4.71 (human Rhabdomyosarcoma cell; cell growth or viability; MTT; 48 h).
For `COc1cc(/C=C/c2cc(/C=C/c3cccc4cnccc34)[nH]n2)ccc1O`, the pIC50 was 5.08 (CHO-K1; cell growth or viability; MTT; 72 h).
For `COc1cc(/C=C/C(=O)CC(=O)/C=C/c2ccc(O)c(OC)c2)ccc1O`, the pIC50 was 4.47 (CHO-K1; cell growth or viability; SRB; 72 h).
